These results are taken from ChEMBL document CHEMBL1156938, “Synthesis and in vitro biological evaluation of carbonyl group-containing inhibitors of vesicular acetylcholine transporter” (J Med Chem, 2010).

As usually defined, the pKi is the Ki on a negative log10 scale, so that one unit is a factor of ten.

Structures are written as SMILES. pKi: −log10 of the molar value.

The target in assay [1] is Sigma non-opioid intracellular receptor 1 (Cavia porcellus, UniProt Q60492). Description: Displacement of [3H](+)-pentazocine from sigma 1 receptor in guinea pig brain membrane homogenates after 90 mins by liquid scintillation counting. The class given is cell membranes. The gist of the method:
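Compounds dissolved in DMF, DMSO or ethanol, then diluted in 50 mM Tris-HCl, 150 mM NaCl, 100 mM EDTA, pH 7.4. Guinea pig brain membranes (~300 μg protein) with ~5 nM [3H](+)-pentazocine, 90 min at room temperature. Nonspecific binding taken with 10 μM haloperidol. Filtered and counted. IC50 from one-site nonlinear fit. Ki by Cheng-Prusoff (Kd 7.89 nM), mean ± SEM.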
(In a radioligand displacement assay an active substance lowers the binding of a labelled ligand.)

Assay [2] is described as follows: Displacement of [3H]DTG from sigma 2 receptor in rat liver membrane homogenates after 2 hrs by liquid scintillation counting. The class given is cell membranes. The gist of the method:
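Rat liver membranes (~300 μg protein) with ~5 nM [3H]DTG plus 1 μM (+)-pentazocine to mask σ1 sites, 2 h at room temperature. Compounds were diluted in pH 7.4 Tris-HCl/NaCl/EDTA buffer. Nonspecific binding taken with 10 μM haloperidol, then filtration and scintillation counting. IC50 from one-site regression. Ki by Cheng-Prusoff (Kd 30.73 nM), mean ± SEM.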

Assay [3] addresses T1, Vesicular acetylcholine transporter (Torpedo californica, UniProt P81721).
T1 sequence (P81721 whole entry): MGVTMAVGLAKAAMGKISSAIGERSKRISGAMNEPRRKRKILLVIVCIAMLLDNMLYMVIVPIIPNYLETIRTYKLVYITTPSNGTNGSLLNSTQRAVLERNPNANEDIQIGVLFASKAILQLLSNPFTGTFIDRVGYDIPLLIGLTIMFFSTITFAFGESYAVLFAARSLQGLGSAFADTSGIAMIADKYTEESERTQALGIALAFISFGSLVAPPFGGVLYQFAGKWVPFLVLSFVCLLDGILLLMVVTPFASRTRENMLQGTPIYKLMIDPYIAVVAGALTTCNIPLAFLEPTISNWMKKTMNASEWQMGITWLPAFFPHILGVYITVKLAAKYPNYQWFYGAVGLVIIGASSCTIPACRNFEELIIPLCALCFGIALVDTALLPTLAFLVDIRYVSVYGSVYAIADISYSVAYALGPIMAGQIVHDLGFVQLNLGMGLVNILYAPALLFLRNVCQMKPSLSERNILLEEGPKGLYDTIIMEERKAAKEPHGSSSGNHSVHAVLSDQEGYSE
Description: Displacement of [3H]vesamicol from VAChT in Torpedo californica cholinergic synaptic vesicles. On the set-up: species or system Tetronarce californica. In a few lines: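 Compounds tested as hydrochlorides. Averaged data fit by regression to a rectangular hyperbola to give Ki. Each compound assayed independently at least two times; Ki reported as mean ± SEM from at least three experiments.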

The nature of assay [4]: Selectivity ratio of Ki for sigma 1 receptor in guinea pig brain membrane homogenates to Ki for VAChT in Torpedo californica cholinergic synaptic vesicles. The assay is classed as cell membranes. The gist of the method:
(§1)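 Index calculated as Ki(σ1 or σ2)/Ki(VAChT). […] Averaged data were fit to a rectangular hyperbola, and each compound was assayed independently at least twice. σ Ki values come from the radioligand binding assays in guinea pig brain (σ1) and rat liver (σ2) membranes.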

Assay [5] can be described thus: Selectivity ratio of for sigma 2 receptor in rat liver membrane homogenates to Ki for VAChT in Torpedo californica cholinergic synaptic vesicles. The class given is cell membranes. In a few lines: as §1

Sequence of Sigma non-opioid intracellular receptor 1 (Q60492 whole entry): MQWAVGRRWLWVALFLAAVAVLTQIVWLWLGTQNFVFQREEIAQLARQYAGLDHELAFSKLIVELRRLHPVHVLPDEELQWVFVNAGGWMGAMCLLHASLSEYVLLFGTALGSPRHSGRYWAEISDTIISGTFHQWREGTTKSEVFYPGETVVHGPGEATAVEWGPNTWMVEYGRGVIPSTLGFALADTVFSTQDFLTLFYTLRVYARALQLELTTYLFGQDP

Take `CCOC(=O)C1CCN([C@@H]2Cc3ccccc3C[C@H]2O)CC1` (relative stereo): the pKi in assay [1] is less than 6.00; in assay [2], less than 6.00; in assay [3], 7.16.
In the case of `O=C(C1CCN([C@@H]2Cc3ccccc3C[C@H]2O)CC1)N1CCC(Cc2ccccc2)CC1` (relative stereo), the figures for the pKi in assay [1], in assay [2] and in assay [3] were 7.70, less than 6.00 and 8.62, respectively. Also, in assay [4], the Ratio Ki was found to be 8.3.
In assay [3], `O=C(c1cccs1)C1CCN([C@@H]2CCCC[C@H]2O)CC1` had a negative-log Ki (pKi) of 6.12.
In the case of `O=C(C1CCN([C@@H]2Cc3ccccc3C[C@H]2O)CC1)N1CCCCC1` (relative stereo), the negative logarithm of the Ki (pKi) in assay [1] was less than 6.00; in assay [2], less than 6.00; in assay [3], 7.51.
In assay [3], `O=C(c1ccc(F)cc1)C1(c2ccccc2)CCN([C@@H]2Cc3ccccc3C[C@H]2O)CC1` showed a negative logarithm of the Ki (pKi) of 8.74.
As for `Nc1cccc2c1C[C@@H](N1CCC(C(=O)c3ccc(F)cc3)CC1)[C@H](O)C2`, the pKi in assay [1] is less than 6.00; in assay [2] it was less than 6.00; in assay [3] it was 8.62.
Regarding `Nc1cccc2c1C[C@@H](N1CCC(C(=O)c3cccs3)CC1)[C@H](O)C2`, the results for the pKi in assay [1], in assay [2] and in assay [3] were less than 6.00, less than 6.00 and 8.31, respectively.
As to `O=C(C1CCN([C@@H]2Cc3ccccc3C[C@H]2O)CC1)N1CCN(Cc2ccccc2)CC1` (relative stereo), the negative-log Ki (pKi) in assay [1] is 6.93; in assay [2], less than 6.00; in assay [3], 8.68. The Ratio Ki in assay [4] was found to be 56.8.
For `O=C(c1ccccc1)C1(c2ccccc2)CCN([C@@H]2CCCC[C@H]2O)CC1`, in assay [3], the pKi is 7.16.
Regarding `Nc1cccc2c1C[C@@H](N1CCC(C(=O)c3ccc(Br)s3)CC1)[C@H](O)C2`, the pKi is less than 6.00 in assay [1], less than 6.00 in assay [2] and 9.39 in assay [3].
In assay [3], `O=C(c1cccs1)C1CCN([C@@H]2Cc3ccccc3C[C@H]2O)CC1` (relative stereo) showed a pKi of 8.30.
Turning to `Nc1cccc2c1C[C@@H](O)[C@H](N1CCC(C(=O)c3ccc(F)cc3)CC1)C2`, the pKi in assay [1] is 6.30; in assay [2], 6.45; in assay [3], 8.12. Further, the Ratio Ki stood at 46.4 in assay [5] and 65.4 in assay [4].
On the same counts, the results for `Nc1cccc2c1C[C@@H](N1CCC(C(=O)c3ccc(Br)cc3)CC1)[C@H](O)C2` are 6.40, less than 6.00, 9.28, greater than 1890 and 746.
The corresponding values for `O=C(c1ccccc1)C1CCN([C@@H]2CCCC[C@H]2O)CC1` are 6.55, 6.47, 6.19, 0.5 and 0.4.
Compound `O[C@@H]1CCCC[C@H]1N1CCC(c2ccccc2)CC1` [VESAMICOL] gave a pKi in assay [2] of 7.46.
As for `Nc1cccc2c1C[C@@H](N1CCC(C(=O)N3CCCCC3)CC1)[C@H](O)C2`, in assay [3], the pKi was 7.05.
Take `Nc1cccc2c1C[C@@H](O)[C@H](N1CCC(C(=O)N3CCCCC3)CC1)C2`: the pKi in assay [3] is 6.35.
Regarding `Nc1cccc2c1C[C@@H](O)[C@H](N1CCC(C(=O)c3ccc(Br)s3)CC1)C2`, the pKi is 6.32 in assay [1], 6.92 in assay [2] and 7.53 in assay [3]. In addition, the values for the Ratio Ki in assay [5] and in assay [4] were 4.1 and 16.4, respectively.
The corresponding values for `O=C(c1ccc(Br)s1)C1CCN([C@@H]2CCCC[C@H]2O)CC1` are 7.53, 7.45, 7.33, 0.8 and 0.6.
`O=C(c1ccccc1)C1(c2ccccc2)CCN([C@@H]2Cc3ccccc3C[C@H]2O)CC1` (relative stereo) had a negative-log Ki (pKi) in assay [3] of 8.79.
For `Nc1cccc2c1C[C@@H](O)[C@H](N1CCC(C(=O)c3cccs3)CC1)C2`, the negative logarithm of the Ki (pKi) in assay [1] was less than 6.00; in assay [2], less than 6.00; in assay [3], 6.87.
On to `O=C(c1ccc(F)cc1)C1CCN([C@@H]2CCCC[C@H]2O)CC1`, for which the negative logarithm of the Ki (pKi) is 6.52 in assay [1], 6.95 in assay [2] and 6.37 in assay [3]. Besides, the Ratio Ki was 0.3 in assay [5] and 0.7 in assay [4].
For the compound `O=C(Cc1ccccc1)C1(c2ccccc2)CCN([C@@H]2Cc3ccccc3C[C@H]2O)CC1` (relative stereo), in assay [3], the pKi was 8.86.
As for `O=C(c1ccc(I)s1)C1CCN([C@@H]2Cc3ccccc3C[C@H]2O)CC1` (relative stereo), the pKi is 6.71 in assay [1], 6.46 in assay [2] and 9.18 in assay [3]. Further, the results for the Ratio Ki in assay [5] and in assay [4] were 522 and 294, respectively.
The corresponding values for `O=C(c1ccc(I)s1)C1CCN([C@@H]2CCCC[C@H]2O)CC1` are 8.03, 7.31, 6.25, 0.1 and 0.02.
Take `O=C(C1CCN([C@@H]2Cc3ccccc3C[C@H]2O)CC1)N1CCC(c2ccccc2)CC1` (relative stereo): the values for the pKi in assay [1], in assay [2] and in assay [3] were 7.30, less than 6.00 and 8.68, respectively. In assay [4], the Ratio Ki was determined as 24.3.
For the compound `O=C(c1ccc(Br)s1)C1CCN([C@@H]2Cc3ccccc3C[C@H]2O)CC1` (relative stereo), the pKi is 6.89 in assay [1], 7.14 in assay [2] and 9.27 in assay [3]. For the same compound, the values for the Ratio Ki in assay [5] and in assay [4] were 133 and 239, respectively.
As to `O=C(c1ccc(Br)cc1)C1CCN([C@@H]2CCCC[C@H]2O)CC1`, the pKi is 7.80 in assay [1], 7.52 in assay [2] and 7.29 in assay [3]. For the same compound, the values for the Ratio Ki in assay [5] and in assay [4] were 0.6 and 0.3, respectively.
